Consider four compounds from the M2OR odorant receptor database.

What all share (settings): stereoisomer not certain
One experiment deals with T1, OR10A6 (Homo sapiens) (UniProt Q8NH74).
T1 sequence (whole entry): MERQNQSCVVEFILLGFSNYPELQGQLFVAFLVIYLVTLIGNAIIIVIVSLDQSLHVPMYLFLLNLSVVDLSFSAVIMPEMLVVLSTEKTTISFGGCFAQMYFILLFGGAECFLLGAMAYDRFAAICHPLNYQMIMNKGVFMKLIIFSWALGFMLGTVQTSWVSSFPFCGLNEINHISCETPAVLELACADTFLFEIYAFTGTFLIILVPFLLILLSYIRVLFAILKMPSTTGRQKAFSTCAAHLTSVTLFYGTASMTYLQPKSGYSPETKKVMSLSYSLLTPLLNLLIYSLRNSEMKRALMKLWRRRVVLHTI
The essentials: (§1)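 Whether a receptor–molecule pair is responsive (active) rests on the original authors' judgment that its measured signal was statistically different from baseline. Pairs without that judgment are non-responsive (inactive). Sources used varied assay methods, commonly transient luciferase assays in mammalian cell lines.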

A further experiment has as its system T2, O5AN1.
T2 sequence (whole entry): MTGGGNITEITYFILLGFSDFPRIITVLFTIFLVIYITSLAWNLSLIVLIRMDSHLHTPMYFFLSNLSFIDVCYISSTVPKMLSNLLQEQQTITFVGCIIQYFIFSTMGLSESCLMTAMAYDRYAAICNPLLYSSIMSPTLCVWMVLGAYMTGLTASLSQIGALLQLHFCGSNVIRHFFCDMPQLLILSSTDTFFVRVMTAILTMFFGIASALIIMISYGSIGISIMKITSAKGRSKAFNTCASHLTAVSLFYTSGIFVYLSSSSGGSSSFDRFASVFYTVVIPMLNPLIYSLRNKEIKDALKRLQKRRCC
The essentials: as §1

For a further experiment, the target named is T3, OR10A2 (Homo sapiens) (UniProt Q9H208).
T3 sequence (whole entry): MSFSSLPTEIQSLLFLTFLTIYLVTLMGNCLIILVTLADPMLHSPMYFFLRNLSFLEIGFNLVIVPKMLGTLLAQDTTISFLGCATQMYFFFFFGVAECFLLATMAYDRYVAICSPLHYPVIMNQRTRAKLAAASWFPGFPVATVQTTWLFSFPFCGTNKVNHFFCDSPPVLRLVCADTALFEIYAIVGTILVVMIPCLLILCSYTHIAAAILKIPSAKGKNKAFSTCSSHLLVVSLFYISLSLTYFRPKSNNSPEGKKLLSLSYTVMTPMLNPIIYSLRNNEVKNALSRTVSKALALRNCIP
The essentials:
as §1

The target of the next experiment is T4, OR10A4 (Homo sapiens) (UniProt Q9H209).
T4 sequence (whole entry): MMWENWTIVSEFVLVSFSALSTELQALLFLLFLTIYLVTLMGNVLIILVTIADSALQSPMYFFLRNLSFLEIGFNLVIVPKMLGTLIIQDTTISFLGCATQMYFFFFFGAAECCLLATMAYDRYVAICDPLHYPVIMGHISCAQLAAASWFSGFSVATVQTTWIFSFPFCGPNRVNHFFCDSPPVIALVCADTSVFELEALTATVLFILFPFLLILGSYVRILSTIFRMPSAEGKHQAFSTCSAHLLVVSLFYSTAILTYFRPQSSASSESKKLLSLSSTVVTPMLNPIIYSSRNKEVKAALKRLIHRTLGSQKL
The essentials: as §1

A further experiment addresses T5, OR10A5 (Homo sapiens) (UniProt Q9H207).
T5 sequence (whole entry): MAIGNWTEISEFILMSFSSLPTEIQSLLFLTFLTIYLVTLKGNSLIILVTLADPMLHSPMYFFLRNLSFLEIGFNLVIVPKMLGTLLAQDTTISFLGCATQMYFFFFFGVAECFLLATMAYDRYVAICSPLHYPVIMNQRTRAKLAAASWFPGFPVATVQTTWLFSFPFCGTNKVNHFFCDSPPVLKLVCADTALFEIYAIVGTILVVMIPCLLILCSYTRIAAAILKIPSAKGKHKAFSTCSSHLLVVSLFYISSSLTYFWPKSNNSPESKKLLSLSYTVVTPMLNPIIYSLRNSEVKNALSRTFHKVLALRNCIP
The essentials:
as §1

In a further experiment the target is T6, OR10A7 (Homo sapiens) (UniProt Q8NGE5).
T6 sequence (whole entry): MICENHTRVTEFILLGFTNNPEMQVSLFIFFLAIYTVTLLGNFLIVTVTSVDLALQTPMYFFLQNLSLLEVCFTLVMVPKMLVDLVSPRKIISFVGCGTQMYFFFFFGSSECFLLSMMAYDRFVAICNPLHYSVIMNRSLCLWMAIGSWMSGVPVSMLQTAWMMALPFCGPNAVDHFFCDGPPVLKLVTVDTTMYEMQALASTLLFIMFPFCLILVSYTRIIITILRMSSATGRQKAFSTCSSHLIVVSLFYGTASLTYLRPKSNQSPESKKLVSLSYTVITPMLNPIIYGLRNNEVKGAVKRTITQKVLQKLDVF
The essentials:
as §1

The target of another experiment is OR10AC1 (Homo sapiens) (UniProt Q8NH08). The essentials: as §1
OR10AC1 (Homo sapiens), sequence (Q8NH08 whole entry): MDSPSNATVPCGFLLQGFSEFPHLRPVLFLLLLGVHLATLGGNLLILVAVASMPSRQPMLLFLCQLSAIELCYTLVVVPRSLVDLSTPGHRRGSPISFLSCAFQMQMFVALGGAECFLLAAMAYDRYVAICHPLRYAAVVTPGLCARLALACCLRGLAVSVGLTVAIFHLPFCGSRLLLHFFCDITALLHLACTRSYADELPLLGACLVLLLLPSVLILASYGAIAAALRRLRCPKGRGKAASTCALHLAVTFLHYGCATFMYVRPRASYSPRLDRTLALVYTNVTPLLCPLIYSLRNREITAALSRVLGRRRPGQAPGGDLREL
The next experiment concerns the target T7, OR10AD1 (Homo sapiens) (UniProt Q8NGE0).
T7 sequence (whole entry): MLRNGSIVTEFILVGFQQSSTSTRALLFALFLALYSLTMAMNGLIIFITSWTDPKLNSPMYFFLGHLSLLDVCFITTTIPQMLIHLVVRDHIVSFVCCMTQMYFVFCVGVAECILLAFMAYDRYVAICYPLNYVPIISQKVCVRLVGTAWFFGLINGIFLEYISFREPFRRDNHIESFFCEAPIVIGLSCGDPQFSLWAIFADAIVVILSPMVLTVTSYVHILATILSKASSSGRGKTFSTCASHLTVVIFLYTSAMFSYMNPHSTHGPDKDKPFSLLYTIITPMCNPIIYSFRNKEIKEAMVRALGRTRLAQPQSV
The essentials:
as §1

The target of another experiment is T8, OR10AG1 (Homo sapiens) (UniProt Q8NH19).
T8 sequence (whole entry): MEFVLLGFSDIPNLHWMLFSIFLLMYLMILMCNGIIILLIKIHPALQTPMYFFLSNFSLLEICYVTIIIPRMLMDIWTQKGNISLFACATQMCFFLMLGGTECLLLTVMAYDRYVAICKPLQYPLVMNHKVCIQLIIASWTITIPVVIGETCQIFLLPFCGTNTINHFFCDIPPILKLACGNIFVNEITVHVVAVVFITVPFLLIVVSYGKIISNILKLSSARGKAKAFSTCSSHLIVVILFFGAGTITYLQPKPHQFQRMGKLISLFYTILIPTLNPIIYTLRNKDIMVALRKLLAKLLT
The essentials:
as §1

For the next experiment, the target named is T9, OR10C1 (Homo sapiens) (UniProt Q96KK4).
T9 sequence (whole entry): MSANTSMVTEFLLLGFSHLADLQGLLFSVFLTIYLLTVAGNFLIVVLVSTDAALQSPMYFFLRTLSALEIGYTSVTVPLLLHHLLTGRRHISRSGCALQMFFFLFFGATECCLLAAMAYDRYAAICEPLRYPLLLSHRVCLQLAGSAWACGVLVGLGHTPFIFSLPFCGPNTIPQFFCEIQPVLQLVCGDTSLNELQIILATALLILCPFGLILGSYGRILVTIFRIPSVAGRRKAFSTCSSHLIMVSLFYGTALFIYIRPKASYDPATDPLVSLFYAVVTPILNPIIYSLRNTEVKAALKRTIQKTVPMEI
The essentials:
as §1

In a further experiment the target is T10, OR10A3 (Homo sapiens) (UniProt P58181).
T10 sequence (whole entry): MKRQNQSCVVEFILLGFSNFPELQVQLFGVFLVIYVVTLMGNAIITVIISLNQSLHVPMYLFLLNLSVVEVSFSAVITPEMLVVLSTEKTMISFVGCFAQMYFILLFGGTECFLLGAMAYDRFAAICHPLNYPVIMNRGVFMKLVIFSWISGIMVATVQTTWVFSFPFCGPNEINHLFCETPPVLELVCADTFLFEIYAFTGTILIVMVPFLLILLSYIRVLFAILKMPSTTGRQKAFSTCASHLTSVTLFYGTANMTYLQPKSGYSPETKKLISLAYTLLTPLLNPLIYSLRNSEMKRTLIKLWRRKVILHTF
The essentials:
as §1

A further experiment addresses T11, OR10D3 (Homo sapiens) (UniProt Q8NH80).
T11 sequence (whole entry): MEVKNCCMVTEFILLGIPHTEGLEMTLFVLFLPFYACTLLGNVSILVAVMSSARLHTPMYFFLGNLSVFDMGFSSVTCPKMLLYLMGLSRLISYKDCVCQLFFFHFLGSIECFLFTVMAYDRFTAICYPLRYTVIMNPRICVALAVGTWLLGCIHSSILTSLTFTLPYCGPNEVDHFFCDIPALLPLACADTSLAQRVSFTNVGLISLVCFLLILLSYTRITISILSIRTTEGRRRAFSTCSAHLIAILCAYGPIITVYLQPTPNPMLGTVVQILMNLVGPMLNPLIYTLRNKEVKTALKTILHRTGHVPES
The essentials:
as §1
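Also: active if original authors judged signal statistically different from baseline.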

As to `CCC(=O)OCCCc1ccccc1`, the “odorant receptor agonist call” value with OR10A6 (Homo sapiens) is “inactive”.
For the compound `CC(=O)c1c(C)c([N+](=O)[O-])c(C(C)(C)C)c([N+](=O)[O-])c1C`, in the experiment with O5AN1, the “odorant receptor agonist call” value was “active”. The “odorant receptor agonist call” value in the experiment with OR10A2 (Homo sapiens), in the experiment with OR10A4 (Homo sapiens), with OR10A5 (Homo sapiens), with OR10A6 (Homo sapiens), in the experiment with OR10A7 (Homo sapiens) and with OR10AC1 (Homo sapiens) was “inactive” throughout. The “odorant receptor agonist call” value with OR10AD1 (Homo sapiens), in the experiment with OR10AG1 (Homo sapiens) and with OR10C1 (Homo sapiens) was “inactive” in each case.
Turning to `CCCCCC(=O)C(C)C(C)=O` (configuration not stated), the “odorant receptor agonist call” value in the experiment with OR10A2 (Homo sapiens), with OR10A3 (Homo sapiens), with OR10A4 (Homo sapiens), with OR10A5 (Homo sapiens), with OR10A6 (Homo sapiens) and with OR10A7 (Homo sapiens) was “inactive” in each case. Besides, the “odorant receptor agonist call” value with OR10AD1 (Homo sapiens), in the experiment with OR10AG1 (Homo sapiens), in the experiment with OR10C1 (Homo sapiens) and with OR10D3 (Homo sapiens) was “inactive” each time.
As for `CC1CC=CCCCCCCCCC(=O)C1` (configuration not stated), the “odorant receptor agonist call” value with O5AN1 is “active”.
